Tests used:
[1] = Dissociation constant for formamidine ring; assay type: physicochemical
How it was run: (§1)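 Macroscopic ionization constants (pKa) by potentiometric titration of compound dissolved in previously boiled distilled water with 2 mL methanol; titrated with 0.1 N KOH in 0.1-equivalent additions, pH read at equilibrium after each addition.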

[2] = Dissociation constant for imidazole ring; assay type: physicochemical; how it was run: as §1
[3] = Percent of monocationic species at a pH of 6.5 was determined
How it was run: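 Monocationic percentage at pH 6.5 computed with the Henderson-Hasselbach equation from pKa values measured by potentiometric titration with 0.1 N KOH in water containing a little methanol.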

[4] = target: Histamine H2 receptor (Cavia porcellus) (UniProt P47747); assay: Antagonist activity against histamine H2 receptor was evaluated in guinea pig atria; value ranges from (3.6-16.1)x10E-9; assay type: functional
How it was run: (§2)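 Spontaneously beating atria from male Dunkin-Hartley guinea pigs (400–500 g) in oxygenated (O2/CO2 95:5) McEwen's solution, pH 6.5, 32 °C; rate recorded by instantaneous rate meter. Cumulative histamine up to maximal chronotropic response; antagonist equilibrated 60 min. K_B = [B]/(DR − 1), DR being histamine dose ratios at half-maximal response with and without several antagonist concentrations; multiple-regression evaluation.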

[5] = target: Histamine H2 receptor (Cavia porcellus) (UniProt P47747); assay: Antagonist activity against histamine H2 receptor was evaluated in guinea pig atria; value ranges from (3.8-119)x10E-9; assay type: functional; how it was run: as §2
[6] = target: Histamine H2 receptor (Cavia porcellus) (UniProt P47747); assay: Antagonist activity against histamine H2 receptor was evaluated in guinea pig atria; value ranges from (40.2-93.3) x10E-9; assay type: functional; how it was run: as §2
[7] = Dissociation constant for imidazole ring; ND means not determined because of product insolubility; assay type: physicochemical; how it was run: as §1

Sequence of Histamine H2 receptor (Cavia porcellus) (P47747 whole entry): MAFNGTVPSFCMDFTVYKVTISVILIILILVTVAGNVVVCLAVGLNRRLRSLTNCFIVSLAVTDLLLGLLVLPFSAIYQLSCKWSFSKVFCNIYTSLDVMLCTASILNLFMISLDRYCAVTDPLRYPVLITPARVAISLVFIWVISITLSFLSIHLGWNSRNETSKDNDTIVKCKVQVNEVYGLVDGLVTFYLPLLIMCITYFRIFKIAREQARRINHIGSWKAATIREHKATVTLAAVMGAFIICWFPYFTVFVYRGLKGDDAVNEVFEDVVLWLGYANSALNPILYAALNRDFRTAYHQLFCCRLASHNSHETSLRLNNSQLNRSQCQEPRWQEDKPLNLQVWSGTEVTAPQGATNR

| pKa [1] | pKa [2] | Kb [4] [nM] | Kb [5] [nM] | Kb [6] [nM] | pKa [7] | SMILES | Monocation species [3] [%] |
| --- | --- | --- | --- | --- | --- | --- | --- |
| 6.14 | 4.45 | 7.6 |  |  |  | FC(F)(F)C/N=C/Nc1ccc(-c2c[nH]cn2)cc1 | 29.5 |
| 6.6 | 4.54 |  | 21 |  |  | FC(F)C/N=C/Nc1ccc(-c2c[nH]cn2)cc1 | 54.64 |
| 8.65 | 5.57 |  |  |  |  | CC/N=C/Nc1ccc(-c2c[nH]cn2)cc1 | 88.78 |
| 8.12 | 5.55 |  |  | 61 |  | FCC/N=C/Nc1ccc(-c2c[nH]cn2)cc1 | 87.56 |
| < 1 |  |  |  |  | Insoluble | N#C/N=C/Nc1ccc(-c2c[nH]cn2)cc1 |  |

— ChEMBL document CHEMBL1124468, “N-(fluoroethyl)(imidazolylphenyl)formamidines. The issue of the active species of mifentidine” (J Med Chem, 1989)
